In ChEMBL document CHEMBL1148970, “New acylated iridoid glucosides from Vitex altissima” (J Nat Prod, 2004):
Calls of active or inactive are those of the source. No cut-off for these calls is given here.

Biological target: T1, Polyunsaturated fatty acid 5-lipoxygenase (Homo sapiens) (UniProt P09917)
T1 sequence (whole entry): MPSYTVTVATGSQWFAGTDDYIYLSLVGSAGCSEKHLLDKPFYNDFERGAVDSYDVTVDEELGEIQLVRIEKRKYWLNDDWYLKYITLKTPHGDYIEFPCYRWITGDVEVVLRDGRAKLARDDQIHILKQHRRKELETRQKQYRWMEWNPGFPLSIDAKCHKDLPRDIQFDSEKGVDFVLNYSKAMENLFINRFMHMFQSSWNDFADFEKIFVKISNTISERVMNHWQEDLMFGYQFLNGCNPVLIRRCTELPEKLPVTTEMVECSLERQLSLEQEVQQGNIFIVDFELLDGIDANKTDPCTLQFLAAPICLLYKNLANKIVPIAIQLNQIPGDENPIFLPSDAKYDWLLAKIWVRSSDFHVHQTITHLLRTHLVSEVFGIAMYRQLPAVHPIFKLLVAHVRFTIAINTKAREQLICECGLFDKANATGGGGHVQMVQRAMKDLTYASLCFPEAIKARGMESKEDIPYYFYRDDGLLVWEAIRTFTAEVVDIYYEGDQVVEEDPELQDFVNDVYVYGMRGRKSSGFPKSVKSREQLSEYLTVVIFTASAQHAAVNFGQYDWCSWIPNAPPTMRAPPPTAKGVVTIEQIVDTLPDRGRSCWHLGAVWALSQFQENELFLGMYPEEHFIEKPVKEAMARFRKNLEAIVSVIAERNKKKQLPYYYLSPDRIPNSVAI
Test: Inhibition of 5-lipoxygenase activity at 1000 uM by ferric-xylenol orange peroxide assay relative to control
Summary of the method: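 Modified ferric-xylenol orange peroxide assay. 5-Lipoxygenase with test substance and linoleic acid (80 mM) in 50 mM phosphate pH 6.3 was incubated 5 min. Ferric-xylenol orange reagent in perchloric acid was then added and A585 read 2 min later. Percent inhibition is relative to the control. Triplicates averaged.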

**Q.** With `C[C@]1(O)CC[C@@H]2C(C(=O)O)=CO[C@@H](O[C@@H]3O[C@H](COC(=O)/C=C/c4ccc(O)c(O)c4)[C@@H](O)[C@H](O)[C@H]3OC(=O)c3ccc(O)cc3)[C@@H]21` as the compound, how does the Activity read?
**A.** The Activity was “inactive”.

**Q.** Which Activity does the source give for `C=C1[C@H]2[C@H](O[C@@H]3O[C@H](CO)[C@@H](O)[C@H](O)[C@H]3OC(=O)c3ccc(O)cc3)OC=C(C(=O)O)[C@H]2C[C@@H]1O` here?
**A.** The Activity was “inactive”.

**Q.** Which Activity does the source give for `C[C@H]1[C@H]2[C@H](O[C@@H]3O[C@H](COC(=O)/C=C/c4ccc(O)c(O)c4)[C@@H](O)[C@H](O)[C@H]3OC(=O)c3ccc(O)cc3)OC=C(C(=O)O)[C@H]2C[C@@H]1O` here?
**A.** Its Activity is “inactive”.

**Q.** Which Activity does the source give for `C[C@H]1[C@H]2[C@H](O[C@@H]3O[C@H](CO)[C@@H](O)[C@H](O)[C@H]3OC(=O)c3ccc(O)cc3)OC=C(C(=O)O)[C@H]2C[C@@H]1O` here?
**A.** The Activity was “inactive”.

**Q.** Which Activity does the source give for `O=C(OCC1=C[C@@H](O)[C@@H]2C=CO[C@@H](O[C@@H]3O[C@H](CO)[C@@H](O)[C@H](O)[C@H]3O)[C@H]12)c1ccc(O)cc1` here?
**A.** The Activity was “inactive”.

**Q.** For `COc1cc(/C=C/C(=O)OC[C@H]2O[C@@H](O[C@@H]3OC=C(C(=O)O)[C@H]4CC[C@](C)(O)[C@@H]34)[C@H](OC(=O)c3ccc(O)cc3)[C@@H](O)[C@@H]2O)ccc1O`, which Activity is on record?
**A.** The Activity was “inactive”.

**Q.** Which Activity does the source give for `C[C@]1(O)CC[C@@H]2C(C(=O)O)=CO[C@@H](O[C@@H]3O[C@H](CO)[C@@H](O)[C@H](O)[C@H]3OC(=O)c3ccc(O)cc3)[C@@H]21` here?
**A.** The Activity was “inactive”.

**Q.** With `C=C1[C@H]2[C@H](O[C@@H]3O[C@H](COC(=O)/C=C/c4ccc(O)c(O)c4)[C@@H](O)[C@H](O)[C@H]3OC(=O)c3ccc(O)cc3)OC=C(C(=O)O)[C@H]2C[C@@H]1O` as the compound, how does the Activity read?
**A.** The Activity was “inactive”.

Tested on: not listed separately
Test: Antioxidant activity assessed as superoxide radical scavenging activity by NBT method
Format: functional
Summary of the method: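 Riboflavin-photogenerated superoxide was detected by NBT reduction (McCord–Fridovich). The mixture held EDTA 6.0 µM, NaCN 3 µg, riboflavin 2 µM, NBT 50 µM and test substance in methanol, in 58 mM phosphate pH 7.8, 3 mL final. A560 was read before and after illumination. IC50 was taken from the plot of concentration in µM against % inhibition.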

**Q.** Which IC50 does the source give for `C[C@]1(O)CC[C@@H]2C(C(=O)O)=CO[C@@H](O[C@@H]3O[C@H](COC(=O)/C=C/c4ccc(O)c(O)c4)[C@@H](O)[C@H](O)[C@H]3OC(=O)c3ccc(O)cc3)[C@@H]21` here?
**A.** Its IC50 is 24.3 µM.

**Q.** Which IC50 does the source give for `COc1ccc(O)c(C(C)(C)C)c1.COc1ccc(O)cc1C(C)(C)C` [BUTYLATED HYDROXYANISOLE] here?
**A.** Its IC50 is 966 µM.

**Q.** Which IC50 does the source give for `C[C@H]1[C@H]2[C@H](O[C@@H]3O[C@H](COC(=O)/C=C/c4ccc(O)c(O)c4)[C@@H](O)[C@H](O)[C@H]3OC(=O)c3ccc(O)cc3)OC=C(C(=O)O)[C@H]2C[C@@H]1O` here?
**A.** The IC50 was 31.9 µM.

**Q.** For `Cc1cc(C(C)(C)C)c(O)c(C(C)(C)C)c1` [BUTYLATED HYDROXYTOLUENE], which IC50 is on record?
**A.** The IC50 was 381 µM.

**Q.** For `C=C1[C@H]2[C@H](O[C@@H]3O[C@H](COC(=O)/C=C/c4ccc(O)c(O)c4)[C@@H](O)[C@H](O)[C@H]3OC(=O)c3ccc(O)cc3)OC=C(C(=O)O)[C@H]2C[C@@H]1O`, which IC50 is on record?
**A.** The IC50 was 32 µM.

Tested on: Radical scavenging activity
Test: Antioxidant activity assessed as DPPH free radical scavenging activity
Format: functional
Summary of the method: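 DPPH was used as a […] methanolic solution and mixed with a range of test concentrations. Mixtures stood in the dark for 50 min, then absorbance at 517 nm was read against a blank. Run in triplicate and averaged.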

**Q.** With `C[C@]1(O)CC[C@@H]2C(C(=O)O)=CO[C@@H](O[C@@H]3O[C@H](COC(=O)/C=C/c4ccc(O)c(O)c4)[C@@H](O)[C@H](O)[C@H]3OC(=O)c3ccc(O)cc3)[C@@H]21` as the compound, how does the IC50 read?
**A.** The IC50 was 15.2 µM.

**Q.** For `COc1ccc(O)c(C(C)(C)C)c1.COc1ccc(O)cc1C(C)(C)C` [BUTYLATED HYDROXYANISOLE], which IC50 is on record?
**A.** The IC50 was 18 µM.

**Q.** For `C[C@H]1[C@H]2[C@H](O[C@@H]3O[C@H](COC(=O)/C=C/c4ccc(O)c(O)c4)[C@@H](O)[C@H](O)[C@H]3OC(=O)c3ccc(O)cc3)OC=C(C(=O)O)[C@H]2C[C@@H]1O`, which IC50 is on record?
**A.** The IC50 was 11.4 µM.

**Q.** Which IC50 does the source give for `Cc1cc(C(C)(C)C)c(O)c(C(C)(C)C)c1` [BUTYLATED HYDROXYTOLUENE] here?
**A.** The IC50 was 19 µM.

**Q.** Which IC50 does the source give for `C=C1[C@H]2[C@H](O[C@@H]3O[C@H](COC(=O)/C=C/c4ccc(O)c(O)c4)[C@@H](O)[C@H](O)[C@H]3OC(=O)c3ccc(O)cc3)OC=C(C(=O)O)[C@H]2C[C@@H]1O` here?
**A.** The IC50 was 10.9 µM.

Tested on: Rattus norvegicus
Test: Antiinflammatory activity against carrageenan-induced paw edema in Wistar rat at 200 mg/kg, po administered 1 hr before inflammation induction measured after 3 hrs of carrageenan challenge relative to control
Format: functional
Summary of the method: (§1)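 Wistar rats of either sex, 180-220 g, groups of six. Test material suspended in 1% Tween-80 and given orally 1 h before 0.1 mL of 1% w/v carrageenan in saline was injected subplantar into the left hind paw. Vehicle controls received 1% Tween-80 at 10 mL/kg. Paw volume was read by plethysmometer at 0 and 3 h. Percent inhibition compares mean edema volume with the control group.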

**Q.** For `COc1cc(/C=C/C(=O)OC[C@H]2O[C@@H](O[C@@H]3OC=C(C(=O)O)[C@H]4CC[C@](C)(O)[C@@H]34)[C@H](OC(=O)c3ccc(O)cc3)[C@@H](O)[C@@H]2O)ccc1O`, which inhibition in vivo at 200 mg/kg is on record?
**A.** Its inhibition in vivo at 200 mg/kg is 20%.

Tested on: Rattus norvegicus
Test: Antiinflammatory activity against carrageenan-induced paw edema in Wistar rat at 25 mg/kg, po administered 1 hr before inflammation induction measured after 3 hrs of carrageenan challenge relative to control
Format: functional
Summary of the method: as §1

**Q.** With `O=C([O-])Cc1ccccc1Nc1c(Cl)cccc1Cl.[Na+]` [DICLOFENAC SODIUM] as the compound, how does the Activity read?
**A.** The Activity was 62%.
